Source: ChEMBL document CHEMBL1130180, “17-Imidazolyl, pyrazolyl, and isoxazolyl androstene derivatives. Novel steroidal inhibitors of human cytochrome C17,20-lyase (P450(17 alpha)” (J Med Chem, 1997)

What was measured:
[1] = biological target: T1, Steroid 17-alpha-hydroxylase/17,20 lyase (Homo sapiens, UniProt P05093); assay: Inhibition of human testicular microsomal Cytochrome P450 17A1
T1 sequence (P05093 whole entry): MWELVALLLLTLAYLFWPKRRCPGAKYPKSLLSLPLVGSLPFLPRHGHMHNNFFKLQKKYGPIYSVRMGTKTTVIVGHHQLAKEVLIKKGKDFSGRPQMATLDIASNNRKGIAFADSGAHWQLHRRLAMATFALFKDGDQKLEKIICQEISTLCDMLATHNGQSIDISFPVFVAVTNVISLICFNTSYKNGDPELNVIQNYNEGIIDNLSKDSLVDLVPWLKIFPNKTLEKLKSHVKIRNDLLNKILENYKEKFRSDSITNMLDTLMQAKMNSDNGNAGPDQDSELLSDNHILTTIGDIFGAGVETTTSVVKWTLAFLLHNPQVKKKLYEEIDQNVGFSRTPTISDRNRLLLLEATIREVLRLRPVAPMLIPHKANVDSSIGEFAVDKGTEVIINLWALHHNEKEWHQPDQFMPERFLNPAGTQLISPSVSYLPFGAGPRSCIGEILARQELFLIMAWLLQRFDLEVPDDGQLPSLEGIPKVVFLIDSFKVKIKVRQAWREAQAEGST
Procedure, shortened: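 Human testis microsomes (orchidectomy tissue from untreated prostate cancer patients, stored at -70 °C, diluted in 0.1 M phosphate buffer). Radiometric: 10 μM [21-3H]-17α-hydroxypregnenolone, NADPH-generating system, pH 7.4, 10 min preincubation, then ~90 µg protein for 60 min under O2 at 34 °C. [3H]acetic acid measured in aqueous phase after chloroform extraction and charcoal. IC50 from log-log regression; six concentrations.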

[2] = biological target: T2, Steroid 17-alpha-hydroxylase/17,20 lyase (Rattus norvegicus, UniProt P11715); assay: Percent inhibition of rat testicular microsomal Cytochrome P450 17A1; design: concentration or dose not given beside the values
T2 sequence (P11715 whole entry): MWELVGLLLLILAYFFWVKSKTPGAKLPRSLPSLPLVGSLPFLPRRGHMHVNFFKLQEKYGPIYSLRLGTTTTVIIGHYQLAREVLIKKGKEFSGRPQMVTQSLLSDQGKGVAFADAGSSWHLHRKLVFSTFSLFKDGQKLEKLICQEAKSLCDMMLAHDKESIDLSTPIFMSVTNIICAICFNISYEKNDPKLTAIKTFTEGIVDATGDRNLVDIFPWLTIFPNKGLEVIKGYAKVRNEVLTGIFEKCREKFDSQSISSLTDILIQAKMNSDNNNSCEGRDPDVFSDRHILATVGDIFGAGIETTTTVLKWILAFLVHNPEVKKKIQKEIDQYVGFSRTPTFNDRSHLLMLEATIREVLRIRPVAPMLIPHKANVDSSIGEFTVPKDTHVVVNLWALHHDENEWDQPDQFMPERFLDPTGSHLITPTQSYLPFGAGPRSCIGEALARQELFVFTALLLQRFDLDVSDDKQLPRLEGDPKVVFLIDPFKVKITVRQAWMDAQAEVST
Procedure, shortened: (§1)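 Single-concentration screen at 1500 nM using adult Sprague-Dawley rat testis microsomes. Incubation: 10 μM [21-3H]-17α-hydroxypregnenolone with NADPH-generating system, pH 7.4, 60 min, 34 °C, under O2. Percent inhibition was read from tritiated acetic acid in the aqueous phase after chloroform extraction of steroids.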

[3] = biological target: T2, Steroid 17-alpha-hydroxylase/17,20 lyase; assay: Percent inhibition of rat testicular microsomal Cytochrome P450 17A1; No Inhibition; procedure, shortened: as §1
[4] = biological target: T1, Steroid 17-alpha-hydroxylase/17,20 lyase; assay: Percent inhibition of human testicular microsomal Cytochrome P450 17A1; design: concentration or dose not given beside the values
Procedure, shortened: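 Human testis microsomes were incubated 60 min at 34 °C under O2 with 10 μM [21-3H]-17α-hydroxypregnenolone and NADPH-generating system (pH 7.4). Test compound was present at a single 150 or 400 nM. Inhibition was read from [3H]acetic acid released to the aqueous phase after chloroform extraction.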

[5] = biological target: T2, Steroid 17-alpha-hydroxylase/17,20 lyase; assay: Inhibition of rat testicular microsomal Cytochrome P450 17A1
Procedure, shortened: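 Adult Sprague-Dawley rat (200-250 g) testicular microsomes, about 90 µg protein. [21-3H]-17α-hydroxypregnenolone was used at 10 µM total. Cofactors were NADP 65 µM, glucose 6-phosphate 0.71 mM and G6PDH 0.13 IU in phosphate buffer pH 7.4. Compounds were preincubated 10 min, then reacted 60 min under O2 at 34 °C. Released [3H]acetic acid was counted after chloroform extraction and charcoal treatment.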

Structure (SMILES) | IC50 [1] | Inhibition [2] | Conc [1] | Inhibition [3] | Inhibition [4] | IC50 [5]
C[C@]12CCC(=O)C=C1CCC1C2CC[C@@]2(C)C1CC[C@]2(O)c1c[nH]cn1 (some centres not stated) | 1200 nM | – | – | – | – | –
C[C@]12CCC3C(CC=C4CC(O)CC[C@@]43C)C1CCC2c1ccon1 (some centres not stated) | 1110 nM | 54% | – | – | – | –
Cc1ncc([C@H]2CC[C@H]3[C@@H]4CC=C5C[C@@H](O)CC[C@]5(C)[C@H]4CC[C@]23C)[nH]1 | – | – | – | – | 26% | 4810 nM
C[C@]12CCC(=O)C=C1CCC1C2CC[C@]2(C)C(c3cnc[nH]3)=CCC12 (some centres not stated) | 50 nM | – | – | – | – | 14 nM
C[C@]12CCC(O)CC1=CCC1C2CC[C@@]2(C)C1CC[C@@H]2c1c[nH]c(-c2ccccc2)n1 (some centres not stated) | – | – | 400 nM | Not Active | 21% | –
C[C@]12CCC3C(CC=C4CC(O)CC[C@@]43C)C1CCC2c1ncc[nH]1 (some centres not stated) | – | 19% | 400 nM | – | 24% | –
CC(=O)O[C@H]1CC[C@@]2(C)C(=CC[C@@H]3[C@@H]2CC[C@]2(C)C(c4cnc[nH]4)=CC[C@@H]32)C1 | – | 92% | – | – | – | –
CC(=O)N1CCN(c2ccc(OC[C@H]3CO[C@](Cn4ccnc4)(c4ccc(Cl)cc4Cl)O3)cc2)CC1 [KETOCONAZOLE] | – | – | – | – | – | 1070 nM
C[C@]12CC[C@H](O)CC1=CC[C@@H]1[C@@H]2CC[C@]2(C)C(c3ccn[nH]3)=CC[C@@H]12 | 42 nM | – | – | – | – | 28 nM
C[C@]12CC[C@H](O)CC1=CC[C@@H]1[C@@H]2CC[C@]2(C)C(c3c[nH]cn3)=CC[C@@H]12 | 24 nM | – | – | – | – | 49 nM
Cc1nc(C2CCC3C4CC=C5CC(O)CC[C@]5(C)C4CC[C@]23C)co1 (some centres not stated) | – | – | 400 nM | Not Active | 21% | –
C[C@]12CCC(=O)C=C1CCC1C2CC[C@]2(C)C(c3ccn[nH]3)=CCC12 (some centres not stated) | 59 nM | – | – | – | – | 76 nM
C[C@]12CCC(=O)C=C1CCC1C2CC[C@@]2(C)C1CC[C@@H]2c1cnc[nH]1 (some centres not stated) | 58 nM | – | – | – | – | 79 nM
C[C@]12CC[C@H](O)CC1=CC[C@@H]1[C@@H]2CC[C@@]2(C)[C@H]1CC1O[C@]12c1cnc[nH]1 (some centres not stated) | 430 nM | – | – | – | – | –
C[C@]12CC[C@H]3[C@@H](CC=C4C[C@@H](O)CC[C@@]43C)[C@@H]1CC[C@@H]2c1cnc[nH]1 | 66 nM | – | – | – | – | 91 nM
C[C@]12CC[C@H](O)CC1=CC[C@@H]1[C@@H]2CC[C@]2(C)C(c3ccno3)=CC[C@@H]12 | 108 nM | – | – | – | – | 84 nM

More lines, main results first:

IC50 [1] | Inhibition [2] | Conc [1] | Inhibition [3] | Inhibition [4] | Structure (SMILES) | IC50 [5]
199 nM | 55% | – | – | – | CC(=O)O[C@H]1CC[C@@]2(C)C(=CC[C@H]3[C@@H]4CC[C@H](c5c[nH]cn5)[C@@]4(C)CC[C@@H]32)C1 | –
– | – | 150 nM | Not Active | 25% | Cn1ccc(C2=CCC3C4CC=C5CC(O)CC[C@]5(C)C4CC[C@]23C)n1 (some centres not stated) | –
– | 93% | 150 nM | – | 21% | C[C@]12CCC3C(CC=C4CC(O)CC[C@@]43C)C1CCC2c1ccno1 (some centres not stated) | –
– | – | 150 nM | Not Active | 12% | Cn1nccc1C1=CCC2C3CC=C4CC(O)CC[C@]4(C)C3CC[C@]12C (some centres not stated) | –
100 nM | – | – | – | – | CC(=O)O[C@H]1CC[C@@]2(C)C(=CC[C@H]3[C@@H]4CC[C@H](C5=CNC(C(C)=O)N5)[C@@]4(C)CC[C@@H]32)C1 (some centres not stated) | 5460 nM
– | 25% | 400 nM | – | – | C[C@]12CCC(=O)C=C1CCC1C2CC[C@@]2(C)C1CC[C@@H]2C1N=CC=N1 (some centres not stated) | –
> 30000 nM | – | – | – | – | CC(C1N=CC=N1)[C@H]1CCC2C3CCC4=CC(=O)CC[C@]4(C)C3CC[C@@]21C (some centres not stated) | –
– | 92% | 150 nM | – | 20% | C[C@]12CCC3C(CC=C4CC(O)CC[C@@]43C)C1CCC2c1ccn[nH]1 (some centres not stated) | –
21 nM | 65% | – | – | – | C[C@]12CC[C@H](O)CC1=CC[C@@H]1[C@@H]2CC[C@]2(C)C(c3ncc[nH]3)=CC[C@@H]12 | –
– | – | 150 nM | Not Active | 11% | C[C@]12CCC(O)CC1=CCC1C2CC[C@]2(C)C(c3ccnn3-c3ccccc3)=CCC12 (some centres not stated) | –
39 nM | – | – | – | – | C[C@]12CCC(=O)C=C1CCC1C2CC[C@]2(C)C(c3ccno3)=CCC12 (some centres not stated) | 32 nM
